Reference: ChEMBL document CHEMBL1122850, “Synthesis of 6-anilino-2-thiouracils and their inhibition of human placenta iodothyronine deiodinase” (J Med Chem, 1985)

Experiments:
[1] = target: T1, Thyroxine 5-deiodinase (Homo sapiens) (UniProt P55073); test: Inhibition of Human placenta inner-ring Iodothyronine 5-deiodinase activity measured as rT3 production in presence of DTT concentrations of 1.56 mM
T1 sequence (whole entry): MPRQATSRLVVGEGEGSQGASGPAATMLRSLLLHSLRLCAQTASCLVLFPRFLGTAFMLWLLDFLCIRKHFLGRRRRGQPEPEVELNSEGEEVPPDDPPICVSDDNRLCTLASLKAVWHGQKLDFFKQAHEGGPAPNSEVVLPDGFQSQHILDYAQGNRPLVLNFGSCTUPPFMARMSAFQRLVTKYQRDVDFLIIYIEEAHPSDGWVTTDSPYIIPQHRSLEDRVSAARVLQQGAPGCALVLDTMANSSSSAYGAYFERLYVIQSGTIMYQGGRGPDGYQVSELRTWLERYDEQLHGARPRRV
Outline: (§1)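 Placenta microsomes (225 μg/tube) incubated with 290 pmol T4 in 0.1 M potassium phosphate–0.01 M EDTA (pH 7.4), 60 min, 37 °C. DTT varied over 0.2–100 mM in place of 0.25 mM. Inhibitor present at 5 mM. rT3 production (pmol/tube) measured by radioimmunoassay and compared with control tubes without inhibitor. Quadruplicate incubations.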

[2] = target: T1, Thyroxine 5-deiodinase (Homo sapiens); test: Inhibition of Human placenta inner-ring Iodothyronine 5-deiodinase activity measured as rT3 production in presence of DTT concentrations of 12.5 mM; outline: as §1
[3] = target: T1, Thyroxine 5-deiodinase (Homo sapiens); test: Inhibition of Human Placenta Inner-Ring Iodothyronine 5-deiodinase at the compound concentration of 5 mM
Outline: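 Human placenta microsomal fraction (225 μg/tube) incubated 60 min at 37 °C with 290 pmol T4 in 0.1 M potassium phosphate–0.01 M EDTA, pH 7.4, with 0.25 mM DTT. Inhibitors at 5 mM, diluted from 30 mM stocks in 0.04 M NaOH. rT3 formed measured by radioimmunoassay. Inhibition relative to uninhibited control, quadruplicate incubations.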

[4] = target: T1, Thyroxine 5-deiodinase (Homo sapiens); test: Inhibition of Human placenta inner-ring Iodothyronine 5-deiodinase activity measured as rT3 production in presence of DTT concentrations of 0.2 mM; outline: as §1
[5] = target: T1, Thyroxine 5-deiodinase (Homo sapiens); test: Inhibition of Human placenta inner-ring Iodothyronine 5-deiodinase activity measured as rT3 production in presence of DTT concentrations of 100 mM; outline: as §1

| Structure (SMILES) | rT3 Production [1] [pmol/tube] | rT3 Production [2] [pmol/tube] | inhibition [3] [%] | rT3 Production [4] [pmol/tube] | rT3 Production [5] [pmol/tube] |
| --- | --- | --- | --- | --- | --- |
| CCCc1cc(=O)[nH]c(=S)[nH]1 | 13.3 | 43.3 | 29 | 2.6 | 104 |
| CCc1ccc(Nc2cc(=O)[nH]c(=S)n2C)cc1 |  |  | 2 |  |  |
| Cn1c(=S)[nH]c(N)c(Cc2ccccc2)c1=O |  |  | 79 |  |  |
| Nc1cc(O)nc(S)n1 |  |  | 16 |  |  |
| CCCCc1ccc(Nc2cc(=O)n(C)c(=S)[nH]2)cc1 |  |  | 20 |  |  |

Other lines, results leading:

| rT3 Production [1] [pmol/tube] | rT3 Production [2] [pmol/tube] | inhibition [3] [%] | rT3 Production [4] [pmol/tube] | rT3 Production [5] [pmol/tube] | Structure (SMILES) |
| --- | --- | --- | --- | --- | --- |
| 0.8 | 2.5 | 96 | 0.2 | 4.1 | CCCCc1ccc(Nc2cc(O)nc(S)n2)cc1 |
|  |  | 31 |  |  | Oc1cc(Nc2ccccc2)nc(S)n1 |
|  |  | 0 |  |  | CCc1ccc(Nc2cc(=O)n(C)c(=S)[nH]2)cc1 |
|  |  | 85 |  |  | CCc1ccc(Nc2cc(O)nc(S)n2)cc1 |
